According to PMC6102747 (Molecular Medicine Reports, 2018):
“And” between values parts separate entries of the source, which are not always exact repeats. Equal entries are not always repeated. Where two headings read alike, the source gives them in different places. Blank lines part the entries; values can stand above or below the compound they belong to.

Legend:
Cyp3a1 = assay: RT-qPCR mRNA expression in small intestine and liver; assay type: in vivo, rats; conditions: KET 75 mg/kg i.g. 7 days, vs control, P<0.001
Cyp3a2 = assay: as above; assay type: in vivo, rats; conditions: KET 75 mg/kg i.g. 7 days, vs control, P<0.001
P-gp = assay: Western blot protein expression in small intestine and liver; assay type: in vivo, rats; conditions: rat, in vivo
Mdr1 = assay: RT-qPCR mRNA expression in small intestine and liver; assay type: in vivo, rats; conditions: VER 4 mg/kg i.g. 7 days, vs control, P<0.001
Outline: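 Rats, 3 per group, dosed once daily for 7 days: phosphate buffer 5 ml/kg i.v., test compound 2.5/5/10 mg/kg i.v. in phosphate buffer, ketoconazole 75 mg/kg i.g. in olive oil, or verapamil 4 mg/kg i.g. in water. Olive oil 5 ml/kg gavaged 30 min after day-7 dose. Killed 24 h post-dose after overnight fast; liver and intestinal mucosa snap-frozen. qPCR: 40 cycles, 58°C annealing; 2−ΔΔCq.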

[1] = healthy volunteers, cited from earlier work

decrease in Cyp3a1 mRNA expression (Cyp3a1; liver): 78.64%
decrease in Cyp3a1 mRNA expression (Cyp3a1; small intestine): 78.27%
decrease in Cyp3a2 mRNA expression (Cyp3a2; liver): 87.39%
decrease in Cyp3a2 mRNA expression (Cyp3a2; small intestine): 70.09%
SMILES: CC(=O)N1CCN(c2ccc(OCC3COC(Cn4ccnc4)(c4ccc(Cl)cc4Cl)O3)cc2)CC1 (stereo not shown) [KET, ketoconazole, reference compound]

SMILES: COc1ccc(CCN(C)CCCC(C#N)(c2ccc(OC)c(OC)c2)C(C)C)cc1OC (stereo not shown) [VER, verapamil, reference compound]
decrease in P-gp protein expression (P-gp): 85.02% and 84.54%
decrease in Mdr1 mRNA expression (Mdr1; liver): 84.33%
decrease in Mdr1 mRNA expression (Mdr1; small intestine): 65.32%

SMILES: O=c1c(O)c(-c2ccc(O)c(O)c2)oc2cc(O)cc(O)c12 [quercetin]
increase in AUC of CsA ([1]; CsA 30 min following quercetin administration): 36%
increase in AUC of CsA ([1]; CsA 3 days following quercetin administration): 47%
increase in AUC of CsA ([1]; co-administration of quercetin (5 mg/kg) and CsA): 18%
